ChEMBL document CHEMBL1795285, “Facile fabrication of promising protein tyrosine phosphatase (PTP) inhibitor entities based on 'clicked' serine/threonine-monosaccharide hybrids” (Bioorg Med Chem, 2011)

System: HCT-116
Assay: Cytotoxicity against human HCT116 cells after 72 hrs by MTT assay
Type: functional, cell-based
Conditions: HCT-116, 72 h
Summary of the method: (§1)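 Cells seeded at 2000/well and held 24 h at 37 °C, 5% CO2 before treatment. After a 3 h MTT incubation, medium was replaced by DMSO. Absorbance read at 550 nm against a 690 nm reference, with OD taken as proportional to viable cell number.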

SMILES | IC50 [µM]
C[C@H](OCc1cn([C@@H]2O[C@H](COCc3ccccc3)[C@@H](OCc3ccccc3)[C@H](OCc3ccccc3)[C@H]2OCc2ccccc2)nn1)[C@H](NC(=O)OC(C)(C)C)C(=O)O | 12
CO[C@H]1O[C@H](Cn2cc(CO[C@@H](C)[C@H](NC(=O)OC(C)(C)C)C(=O)O)nn2)[C@@H](OCc2ccccc2)[C@H](OCc2ccccc2)[C@H]1OCc1ccccc1 | 33.5

Molecular target: T1, M-phase inducer phosphatase 2 (Homo sapiens, UniProt P30305)
T1 sequence (P30305 whole entry): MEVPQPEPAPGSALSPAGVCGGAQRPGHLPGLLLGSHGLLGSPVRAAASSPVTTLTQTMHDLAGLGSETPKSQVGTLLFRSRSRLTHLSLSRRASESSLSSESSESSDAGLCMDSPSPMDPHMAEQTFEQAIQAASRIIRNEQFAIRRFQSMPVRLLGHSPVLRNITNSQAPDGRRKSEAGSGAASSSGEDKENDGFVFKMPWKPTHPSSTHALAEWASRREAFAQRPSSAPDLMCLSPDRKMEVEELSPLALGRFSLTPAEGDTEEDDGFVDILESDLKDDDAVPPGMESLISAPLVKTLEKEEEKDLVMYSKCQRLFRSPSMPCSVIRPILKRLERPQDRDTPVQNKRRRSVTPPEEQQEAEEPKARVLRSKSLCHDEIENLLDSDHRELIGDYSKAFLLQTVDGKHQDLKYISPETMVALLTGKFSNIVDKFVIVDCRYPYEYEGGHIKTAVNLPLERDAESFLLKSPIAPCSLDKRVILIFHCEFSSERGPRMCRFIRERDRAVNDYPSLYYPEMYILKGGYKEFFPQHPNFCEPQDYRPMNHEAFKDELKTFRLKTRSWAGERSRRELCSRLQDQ
Assay: Inhibition of human Cdc25B
Conditions: not given

IC50 [µM] | SMILES
> 120 | CC(C)(C)OC(=O)N[C@@H](COCc1cn([C@@H]2O[C@H](CO)[C@@H](O)[C@H](O)[C@H]2O)nn1)C(=O)O
11.6 | C[C@H](OCc1cn([C@@H]2O[C@H](COCc3ccccc3)[C@@H](OCc3ccccc3)[C@H](OCc3ccccc3)[C@H]2OCc2ccccc2)nn1)[C@H](NC(=O)OC(C)(C)C)C(=O)O
27.1 | CO[C@H]1O[C@H](Cn2cc(CO[C@@H](C)[C@H](NC(=O)OC(C)(C)C)C(=O)O)nn2)[C@@H](OCc2ccccc2)[C@H](OCc2ccccc2)[C@H]1OCc1ccccc1

Molecular target: T2, M-phase inducer phosphatase 1 (Homo sapiens, UniProt P30304)
T2 sequence (P30304 whole entry): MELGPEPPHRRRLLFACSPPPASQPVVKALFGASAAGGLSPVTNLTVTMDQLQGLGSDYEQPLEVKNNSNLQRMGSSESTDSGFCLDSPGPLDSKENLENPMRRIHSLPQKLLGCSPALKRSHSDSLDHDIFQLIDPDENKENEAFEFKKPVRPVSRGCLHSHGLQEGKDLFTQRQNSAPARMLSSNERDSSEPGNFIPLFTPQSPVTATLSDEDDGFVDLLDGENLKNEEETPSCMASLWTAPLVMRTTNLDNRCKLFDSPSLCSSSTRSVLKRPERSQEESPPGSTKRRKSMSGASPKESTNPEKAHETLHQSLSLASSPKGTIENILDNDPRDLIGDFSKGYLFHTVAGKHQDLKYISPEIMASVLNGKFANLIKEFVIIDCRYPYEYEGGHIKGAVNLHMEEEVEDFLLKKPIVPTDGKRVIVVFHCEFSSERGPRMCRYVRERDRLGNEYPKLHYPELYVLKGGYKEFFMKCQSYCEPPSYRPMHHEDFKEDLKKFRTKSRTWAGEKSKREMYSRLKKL
Assay: Inhibition of human CDC25A
Conditions: not given

IC50 [µM] | SMILES
53 | C[C@H](OCc1cn([C@@H]2O[C@H](COCc3ccccc3)[C@@H](OCc3ccccc3)[C@H](OCc3ccccc3)[C@H]2OCc2ccccc2)nn1)[C@H](NC(=O)OC(C)(C)C)C(=O)O
119 | CO[C@H]1O[C@H](Cn2cc(CO[C@@H](C)[C@H](NC(=O)OC(C)(C)C)C(=O)O)nn2)[C@@H](OCc2ccccc2)[C@H](OCc2ccccc2)[C@H]1OCc1ccccc1

Molecular target: T3, Tyrosine-protein phosphatase non-receptor type 11 (Homo sapiens, UniProt Q06124)
T3 sequence (Q06124 whole entry): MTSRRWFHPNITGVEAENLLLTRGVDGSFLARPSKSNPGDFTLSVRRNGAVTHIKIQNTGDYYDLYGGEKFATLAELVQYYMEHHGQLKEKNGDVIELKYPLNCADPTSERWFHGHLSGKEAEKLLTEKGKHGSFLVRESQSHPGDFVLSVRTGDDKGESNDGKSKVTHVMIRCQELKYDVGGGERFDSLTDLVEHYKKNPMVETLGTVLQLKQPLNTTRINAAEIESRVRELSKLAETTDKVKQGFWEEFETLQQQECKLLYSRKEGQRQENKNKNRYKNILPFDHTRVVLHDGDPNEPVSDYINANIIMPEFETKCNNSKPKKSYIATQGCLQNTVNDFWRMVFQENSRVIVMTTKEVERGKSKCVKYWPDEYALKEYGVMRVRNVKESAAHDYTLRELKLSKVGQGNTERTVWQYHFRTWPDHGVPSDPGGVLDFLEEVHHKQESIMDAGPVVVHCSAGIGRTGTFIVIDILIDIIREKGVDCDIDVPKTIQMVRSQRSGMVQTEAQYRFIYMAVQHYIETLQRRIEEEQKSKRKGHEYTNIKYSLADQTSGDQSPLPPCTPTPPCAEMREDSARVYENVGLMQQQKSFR
Assay: Inhibition of SHP2
Conditions: not given

IC50 [µM] | SMILES
> 120 | CC(C)(C)OC(=O)N[C@@H](COCc1cn([C@@H]2O[C@H](CO)[C@@H](O)[C@H](O)[C@H]2O)nn1)C(=O)O
> 120 | C[C@H](OCc1cn([C@@H]2O[C@H](COCc3ccccc3)[C@@H](OCc3ccccc3)[C@H](OCc3ccccc3)[C@H]2OCc2ccccc2)nn1)[C@H](NC(=O)OC(C)(C)C)C(=O)O
> 120 | CO[C@H]1O[C@H](Cn2cc(CO[C@@H](C)[C@H](NC(=O)OC(C)(C)C)C(=O)O)nn2)[C@@H](OCc2ccccc2)[C@H](OCc2ccccc2)[C@H]1OCc1ccccc1

Molecular target: Tyrosine-protein phosphatase non-receptor type 6 (Homo sapiens, UniProt P29350)
Assay: Inhibition of SHP1
Conditions: not given

Chain of Tyrosine-protein phosphatase non-receptor type 6 (P29350 whole entry): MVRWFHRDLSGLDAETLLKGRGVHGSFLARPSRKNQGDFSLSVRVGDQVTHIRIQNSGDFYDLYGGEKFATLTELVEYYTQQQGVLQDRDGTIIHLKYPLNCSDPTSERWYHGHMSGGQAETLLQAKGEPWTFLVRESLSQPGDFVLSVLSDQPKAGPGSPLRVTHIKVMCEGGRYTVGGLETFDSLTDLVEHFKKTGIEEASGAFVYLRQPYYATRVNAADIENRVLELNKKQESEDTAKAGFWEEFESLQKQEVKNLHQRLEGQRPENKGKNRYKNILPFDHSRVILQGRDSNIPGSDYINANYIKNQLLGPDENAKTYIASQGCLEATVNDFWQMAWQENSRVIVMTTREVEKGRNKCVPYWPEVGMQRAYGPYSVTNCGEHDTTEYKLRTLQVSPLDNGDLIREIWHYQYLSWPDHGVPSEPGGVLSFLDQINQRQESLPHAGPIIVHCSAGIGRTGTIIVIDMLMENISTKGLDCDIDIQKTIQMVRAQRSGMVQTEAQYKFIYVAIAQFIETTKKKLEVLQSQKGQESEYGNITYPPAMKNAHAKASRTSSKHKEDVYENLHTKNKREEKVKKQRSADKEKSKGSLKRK

IC50 [µM] | SMILES
> 120 | CC(C)(C)OC(=O)N[C@@H](COCc1cn([C@@H]2O[C@H](CO)[C@@H](O)[C@H](O)[C@H]2O)nn1)C(=O)O
> 120 | C[C@H](OCc1cn([C@@H]2O[C@H](COCc3ccccc3)[C@@H](OCc3ccccc3)[C@H](OCc3ccccc3)[C@H]2OCc2ccccc2)nn1)[C@H](NC(=O)OC(C)(C)C)C(=O)O
> 120 | CO[C@H]1O[C@H](Cn2cc(CO[C@@H](C)[C@H](NC(=O)OC(C)(C)C)C(=O)O)nn2)[C@@H](OCc2ccccc2)[C@H](OCc2ccccc2)[C@H]1OCc1ccccc1

Molecular target: T4, Tyrosine-protein phosphatase non-receptor type 1 (Homo sapiens, UniProt P18031)
T4 sequence (P18031 whole entry): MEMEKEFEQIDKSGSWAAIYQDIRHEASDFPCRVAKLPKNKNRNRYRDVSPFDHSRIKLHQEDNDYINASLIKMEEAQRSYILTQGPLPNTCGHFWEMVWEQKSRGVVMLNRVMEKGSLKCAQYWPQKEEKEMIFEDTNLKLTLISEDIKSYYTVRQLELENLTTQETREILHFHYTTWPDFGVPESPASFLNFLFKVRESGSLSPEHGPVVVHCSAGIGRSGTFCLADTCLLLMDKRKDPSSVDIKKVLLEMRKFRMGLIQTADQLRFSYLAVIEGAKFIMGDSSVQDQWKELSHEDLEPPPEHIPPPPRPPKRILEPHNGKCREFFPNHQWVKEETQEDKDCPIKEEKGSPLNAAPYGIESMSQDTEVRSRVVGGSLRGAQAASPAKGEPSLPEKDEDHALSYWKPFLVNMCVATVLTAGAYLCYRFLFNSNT
Assay: Inhibition of human recombinant […] catalytic domain using pNPP substrate
Conditions: not given
Summary of the method: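 Recombinant human PTP1B catalytic domain (30 nM) with 2 mM pNPP in 50 mM MOPS, pH 6.5, at 30 °C. Inhibitor diluted around the estimated IC50. Initial rate taken from the early linear part of the 405 nm trace over 2 min. IC50 from nonlinear fit of % inhibition vs [I] with a Hill-coefficient equation. Means of three experiments.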

IC50 [µM] | SMILES
> 120 | CC(C)(C)OC(=O)N[C@@H](COCc1cn([C@@H]2O[C@H](CO)[C@@H](O)[C@H](O)[C@H]2O)nn1)C(=O)O
7.1 | C[C@H](OCc1cn([C@@H]2O[C@H](COCc3ccccc3)[C@@H](OCc3ccccc3)[C@H](OCc3ccccc3)[C@H]2OCc2ccccc2)nn1)[C@H](NC(=O)OC(C)(C)C)C(=O)O
22.3 | CO[C@H]1O[C@H](Cn2cc(CO[C@@H](C)[C@H](NC(=O)OC(C)(C)C)C(=O)O)nn2)[C@@H](OCc2ccccc2)[C@H](OCc2ccccc2)[C@H]1OCc1ccccc1

Molecular target: Receptor-type tyrosine-protein phosphatase F (Homo sapiens, UniProt P10586)
Assay: Inhibition of human LAR
Conditions: not given

Chain of Receptor-type tyrosine-protein phosphatase F (P10586 whole entry): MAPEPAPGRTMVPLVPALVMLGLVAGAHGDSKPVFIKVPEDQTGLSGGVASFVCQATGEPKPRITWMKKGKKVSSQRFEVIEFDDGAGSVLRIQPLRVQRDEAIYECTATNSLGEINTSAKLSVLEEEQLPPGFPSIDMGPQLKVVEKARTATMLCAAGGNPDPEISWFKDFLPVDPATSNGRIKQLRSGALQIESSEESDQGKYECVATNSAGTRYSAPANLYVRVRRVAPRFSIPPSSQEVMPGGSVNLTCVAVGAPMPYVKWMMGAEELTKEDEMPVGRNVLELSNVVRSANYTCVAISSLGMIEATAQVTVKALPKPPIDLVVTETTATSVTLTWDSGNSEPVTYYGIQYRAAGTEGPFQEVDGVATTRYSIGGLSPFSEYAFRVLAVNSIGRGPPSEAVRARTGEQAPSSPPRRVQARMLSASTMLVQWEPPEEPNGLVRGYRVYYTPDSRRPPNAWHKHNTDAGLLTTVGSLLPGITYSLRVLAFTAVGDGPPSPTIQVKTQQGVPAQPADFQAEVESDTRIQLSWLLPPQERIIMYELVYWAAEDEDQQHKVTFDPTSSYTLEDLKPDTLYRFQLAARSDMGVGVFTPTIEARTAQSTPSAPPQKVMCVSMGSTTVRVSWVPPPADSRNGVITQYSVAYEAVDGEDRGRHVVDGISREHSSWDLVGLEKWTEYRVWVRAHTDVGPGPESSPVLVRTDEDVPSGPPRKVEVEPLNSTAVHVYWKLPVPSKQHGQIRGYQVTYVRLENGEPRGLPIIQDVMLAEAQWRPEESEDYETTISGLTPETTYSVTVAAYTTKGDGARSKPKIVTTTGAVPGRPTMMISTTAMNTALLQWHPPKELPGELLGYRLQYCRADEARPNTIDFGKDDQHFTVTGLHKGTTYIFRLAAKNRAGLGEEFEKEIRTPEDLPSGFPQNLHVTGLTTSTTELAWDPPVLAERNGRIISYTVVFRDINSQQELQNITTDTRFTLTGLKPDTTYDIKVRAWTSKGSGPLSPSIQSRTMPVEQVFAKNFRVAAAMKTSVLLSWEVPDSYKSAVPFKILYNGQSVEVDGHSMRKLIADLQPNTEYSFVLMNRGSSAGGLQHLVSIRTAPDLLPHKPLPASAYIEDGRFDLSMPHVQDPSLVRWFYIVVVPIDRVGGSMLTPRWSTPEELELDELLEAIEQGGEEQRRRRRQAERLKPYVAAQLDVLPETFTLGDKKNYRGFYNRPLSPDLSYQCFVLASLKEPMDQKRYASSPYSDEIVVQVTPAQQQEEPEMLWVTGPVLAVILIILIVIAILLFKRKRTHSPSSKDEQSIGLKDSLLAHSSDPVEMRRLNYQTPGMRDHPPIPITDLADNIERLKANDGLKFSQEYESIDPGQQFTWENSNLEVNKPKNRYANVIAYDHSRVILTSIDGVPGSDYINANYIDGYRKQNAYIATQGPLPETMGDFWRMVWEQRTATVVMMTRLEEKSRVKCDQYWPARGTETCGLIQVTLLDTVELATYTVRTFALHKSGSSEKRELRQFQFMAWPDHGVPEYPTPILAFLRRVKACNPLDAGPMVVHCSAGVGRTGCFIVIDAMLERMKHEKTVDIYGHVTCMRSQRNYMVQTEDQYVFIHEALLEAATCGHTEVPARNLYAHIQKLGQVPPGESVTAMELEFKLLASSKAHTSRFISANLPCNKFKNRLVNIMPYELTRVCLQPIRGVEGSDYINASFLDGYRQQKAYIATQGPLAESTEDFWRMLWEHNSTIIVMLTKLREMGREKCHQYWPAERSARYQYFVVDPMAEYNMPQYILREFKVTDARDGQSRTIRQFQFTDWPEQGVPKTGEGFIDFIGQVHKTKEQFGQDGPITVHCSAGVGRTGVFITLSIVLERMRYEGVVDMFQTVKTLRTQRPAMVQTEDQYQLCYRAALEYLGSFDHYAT

IC50 [µM] | SMILES
> 120 | CC(C)(C)OC(=O)N[C@@H](COCc1cn([C@@H]2O[C@H](CO)[C@@H](O)[C@H](O)[C@H]2O)nn1)C(=O)O
> 120 | C[C@H](OCc1cn([C@@H]2O[C@H](COCc3ccccc3)[C@@H](OCc3ccccc3)[C@H](OCc3ccccc3)[C@H]2OCc2ccccc2)nn1)[C@H](NC(=O)OC(C)(C)C)C(=O)O
> 120 | CO[C@H]1O[C@H](Cn2cc(CO[C@@H](C)[C@H](NC(=O)OC(C)(C)C)C(=O)O)nn2)[C@@H](OCc2ccccc2)[C@H](OCc2ccccc2)[C@H]1OCc1ccccc1

System: HeLa
Assay: Cytotoxicity against human HeLa cells after 72 hrs by MTT assay
Type: functional, cell-based
Conditions: not given
Summary of the method: as §1

SMILES | IC50 [µM]
C[C@H](OCc1cn([C@@H]2O[C@H](COCc3ccccc3)[C@@H](OCc3ccccc3)[C@H](OCc3ccccc3)[C@H]2OCc2ccccc2)nn1)[C@H](NC(=O)OC(C)(C)C)C(=O)O | 31.5
CO[C@H]1O[C@H](Cn2cc(CO[C@@H](C)[C@H](NC(=O)OC(C)(C)C)C(=O)O)nn2)[C@@H](OCc2ccccc2)[C@H](OCc2ccccc2)[C@H]1OCc1ccccc1 | 69.5

Molecular target: T5, Tyrosine-protein phosphatase non-receptor type 2 (Homo sapiens, UniProt P17706)
T5 sequence (P17706 whole entry): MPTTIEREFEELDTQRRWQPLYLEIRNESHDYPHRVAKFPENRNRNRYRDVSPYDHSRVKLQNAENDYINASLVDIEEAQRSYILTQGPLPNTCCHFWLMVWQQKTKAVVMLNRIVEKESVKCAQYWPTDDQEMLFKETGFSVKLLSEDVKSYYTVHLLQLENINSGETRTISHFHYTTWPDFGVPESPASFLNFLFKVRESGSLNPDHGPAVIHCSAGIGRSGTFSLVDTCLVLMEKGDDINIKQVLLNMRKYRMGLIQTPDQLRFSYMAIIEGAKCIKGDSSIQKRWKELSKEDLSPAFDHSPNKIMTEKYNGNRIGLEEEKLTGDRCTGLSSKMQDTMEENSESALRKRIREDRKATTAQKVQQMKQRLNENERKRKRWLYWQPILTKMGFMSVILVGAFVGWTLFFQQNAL
Assay: Inhibition of TCPTP
Conditions: not given

IC50 [µM] | SMILES
38.6 | C[C@H](OCc1cn([C@@H]2O[C@H](COCc3ccccc3)[C@@H](OCc3ccccc3)[C@H](OCc3ccccc3)[C@H]2OCc2ccccc2)nn1)[C@H](NC(=O)OC(C)(C)C)C(=O)O
80.7 | CO[C@H]1O[C@H](Cn2cc(CO[C@@H](C)[C@H](NC(=O)OC(C)(C)C)C(=O)O)nn2)[C@@H](OCc2ccccc2)[C@H](OCc2ccccc2)[C@H]1OCc1ccccc1

System: A549
Assay: Cytotoxicity against human A549 cells after 72 hrs by MTT assay
Type: functional, cell-based
Conditions: A549, 72 h
Summary of the method: as §1

SMILES | IC50 [µM]
C[C@H](OCc1cn([C@@H]2O[C@H](COCc3ccccc3)[C@@H](OCc3ccccc3)[C@H](OCc3ccccc3)[C@H]2OCc2ccccc2)nn1)[C@H](NC(=O)OC(C)(C)C)C(=O)O | 25.3
CO[C@H]1O[C@H](Cn2cc(CO[C@@H](C)[C@H](NC(=O)OC(C)(C)C)C(=O)O)nn2)[C@@H](OCc2ccccc2)[C@H](OCc2ccccc2)[C@H]1OCc1ccccc1 | 62.8
